Published values of several laboratories.

Compound	target or system	read-out	method	tested at	time	endpoint	result
CC(=NNC(=O)c1ccccc1O)c1ccc(Nc2nnc(-c3ccc(Cl)cc3)c3ccccc23)cc1	MCF7	cell growth or viability	MTT	5 µM	24 h	viability	33.8%
Cc1c(C(=O)O)ccc2c3n(nc12)[C@@H]1[C@H](C3)N(CC2CC2)[C@@]2(C(=O)Nc3cc(Cl)ccc32)[C@H]1c1cccc(Cl)c1F	SJSA-1	cell growth or viability				GI50	0.00031 µM
CCN(CC)c1ccc(/C=N/c2ccc(Br)cc2)c(O)c1		DPPH scavenging				IC50	43.6 µM
CC(=NNC(=O)c1ccccc1)c1ccc(Nc2nnc(-c3ccc(Cl)cc3)c3ccccc23)cc1	MCF7	cell growth or viability	MTT	2.5 µM	24 h	viability	13.7%
Cc1c(C)c2c(c(C)c1O)CCC(C)(C(=O)O)O2 (stereo not drawn)		DPPH scavenging				IC50	70.2 µM
O=C(Nc1ccccc1)Nc1ccc(Oc2nnc(-c3ccc(Cl)cc3)c3ccccc23)cc1	MCF7	cell growth or viability	MTT	2.5 µM	24 h	viability	3.32%
Brc1ccccc1/C=N/N=C/c1ccccc1Br		DPPH scavenging				IC50	> 3000 µM
CCN(CC)c1ccc(/C=N/c2ccc(Cl)cc2)c(O)c1		DPPH scavenging				IC50	30.3 µM
Clc1cccc(/C=N/N=C/c2cccc(Cl)c2)c1		DPPH scavenging				IC50	2350 µM
C=CC(=O)NC1CCN(c2ncc3ncnc(Nc4ccc(Oc5ccc6c(c5)ncn6C)c(C)c4)c3n2)CC1	SW-620	cell growth or viability				EC50	0.0824 µM
CC(=NNC(=O)c1ccccc1Br)c1ccc(Nc2nnc(-c3ccc(Cl)cc3)c3ccccc23)cc1	MCF7	cell growth or viability	MTT	2.5 µM	24 h	viability	14.6%
COc1cc(/C=N/N=C/c2cc(OC)c(OC)c(OC)c2)cc(OC)c1OC		DPPH scavenging				IC50	2390 µM
